Results collected from several papers.
Lines come from different studies, so protocols differ. pKd: −log10 of the molar value.
ITK: Tyrosine-protein kinase ITK/TSK (ITK, Homo sapiens, UniProt Q08881)

Structure (SMILES) | target | assay | conditions | pKd
NS(=O)(=O)C(F)(F)F | Carbonic anhydrase 1 (CA1, Homo sapiens, UniProt P00915) | binding, ITC | pH 6 | 6.79
O=C(O)c1cc(O)c2c(c1)C(=O)c1cccc(O)c1C2=O | Oxysterols receptor LXR-alpha (NR1H3, Homo sapiens, UniProt Q13133) | binding, SPR |  | 4.33
N#CC1(c2ccc(NC(=O)c3cccnc3NCc3ccncc3)cc2)CCCC1 | AMP-activated protein kinase (AMPK) alpha-1/beta-1/gamma-1 (PRKAG1/PRKAA1/PRKAB1, Homo sapiens, UniProt P54619+Q13131+Q9Y478) | binding, SPR |  | 5.60
Cc1cc2nc3c(=O)[nH]c(=O)nc-3n(C[C@H](O)[C@H](O)[C@H](O)COP(=O)(O)OP(=O)(O)OC[C@H]3O[C@@H](n4cnc5c(N)ncnc54)[C@H](O)[C@@H]3O)c2cc1C | Cytotoxic granule associated RNA binding protein TIA1 (TIA1, Homo sapiens, UniProt P31483) | binding | lysate | 7.42
COc1cc(Nc2ncc3c(n2)-c2ccc(Cl)cc2C(c2c(F)cccc2OC)=NC3)ccc1C(=O)O | Protein-tyrosine kinase 2-beta (PTK2B, Homo sapiens, UniProt Q14289) | binding | lysate | 5.52
Cc1cc(Nc2cc3ncccc3c(N[C@@H]3C[C@H]4CC[C@@H](C3)N4CCC#N)n2)n[nH]1 | Mitogen-activated protein kinase kinase kinase 2 (MAP3K2, Homo sapiens, UniProt Q9Y2U5) | binding, competition with immobilised ligand |  | 7.72
Cc1cnc(-c2ccc(-c3ccc(NC(=O)Nc4c(F)cc(F)cc4F)cc3F)c3c2C(=O)NC3)[nH]1 | ITK | binding, competition with immobilised ligand |  | 8.23
CCCN1CCN(c2ccc(-c3cncc(Cl)c3N3CCC4(CCNC4=O)CC3)cc2)CC1 | Nicotinamide phosphoribosyltransferase (NAMPT, Homo sapiens, UniProt P43490) | cell-free assay | lysate | 5.19
CC#CC(=O)N1CC[C@@H](n2cc(-c3ccc(Oc4c(F)cccc4F)cc3)c3c(N)n[nH]c(=O)c32)C1 | ITK | binding, competition with immobilised ligand |  | < 5.52
NS(=O)(=O)c1ccc(C(F)(F)F)cc1 | Carbonic anhydrase 2 (CA2, Homo sapiens, UniProt P00918) | binding, ITC |  | ~7.15
COc1ccc2c(c1)sc(-c1ccc(N(C)C)cc1)[n+]2C | Alpha-synuclein, fibril (SNCA, Homo sapiens, UniProt P37840) | binding, SPR |  | 4.14
FC(F)(F)c1n[nH]cc1-c1nc2ccc3[nH]ncc3c2c2c1CCCC2 | Tyrosine-protein kinase ABL1, phosphorylated (ABL1, Homo sapiens, UniProt P00519) | binding, competition with immobilised ligand |  | 5.14
